Source: ChEMBL document CHEMBL4152311, “Structure-activity relationship studies and pharmacological characterization of N5-heteroarylalkyl-substituted-2-(2-furanyl)thiazolo[5,4-d]pyrimidine-5,7-diamine-based derivatives as inverse agonists at human A2A adenosine receptor” (Eur J Med Chem, 2018)

Columns and labels:
Adenosine receptor A2a [1] = target: T1, Adenosine receptor A2a (Homo sapiens, UniProt P29274); assay: Displacement of [3H]ZM241385 from human adenosine A2A receptor expressed in CHO cell membranes measured after 60 mins by scintillation counting method
T1 sequence (P29274 whole entry): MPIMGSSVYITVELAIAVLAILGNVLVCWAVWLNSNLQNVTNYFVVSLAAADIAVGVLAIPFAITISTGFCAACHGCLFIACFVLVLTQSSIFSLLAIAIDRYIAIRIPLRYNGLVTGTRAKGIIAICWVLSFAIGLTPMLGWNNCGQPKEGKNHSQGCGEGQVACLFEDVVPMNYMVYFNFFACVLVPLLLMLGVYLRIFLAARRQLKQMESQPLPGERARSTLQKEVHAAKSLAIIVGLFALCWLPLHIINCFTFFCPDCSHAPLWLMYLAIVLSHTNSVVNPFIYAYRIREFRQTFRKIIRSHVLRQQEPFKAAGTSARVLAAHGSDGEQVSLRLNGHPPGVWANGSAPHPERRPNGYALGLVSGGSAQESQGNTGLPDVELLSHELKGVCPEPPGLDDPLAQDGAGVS

[2] = target: T2, Adenosine receptor A1 (Homo sapiens) (UniProt P30542); assay: Inverse agonist activity at human adenosine A1 receptor expressed in CHO cells assessed as cAMP accumulation at 10 uM measured after 150 mins in presence of [3H]cAMP by scintillation counting method relative to control; type: functional, cell-based
T2 sequence (whole entry): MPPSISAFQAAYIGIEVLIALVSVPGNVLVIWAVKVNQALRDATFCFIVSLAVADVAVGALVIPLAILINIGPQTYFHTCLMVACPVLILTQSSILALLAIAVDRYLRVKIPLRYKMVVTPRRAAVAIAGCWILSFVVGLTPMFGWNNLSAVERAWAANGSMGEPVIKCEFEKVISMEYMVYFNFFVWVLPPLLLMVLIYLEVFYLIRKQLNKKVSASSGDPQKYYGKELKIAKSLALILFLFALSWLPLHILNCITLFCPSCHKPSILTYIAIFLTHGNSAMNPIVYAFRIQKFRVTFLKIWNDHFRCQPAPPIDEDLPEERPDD
Method in brief: (§1)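 Intact CHO cells expressing human A1, A2B or A3 receptor (grown in DMEM F12) exposed to test compound at 10 μM under basal conditions, no agonist; cAMP measured by competitive protein binding with [3H]-cAMP. Result as percent of basal cAMP (basal = 100%); mean ± SEM.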

[3] = target: T3, Adenosine receptor A3 (Homo sapiens) (UniProt P0DMS8); assay: Inverse agonist activity at human adenosine A3 receptor expressed in CHO cells assessed as cAMP accumulation at 10 uM measured after 150 mins in presence of [3H]cAMP by scintillation counting method relative to control; type: functional, cell-based; method in brief: as §1
T3 sequence (whole entry): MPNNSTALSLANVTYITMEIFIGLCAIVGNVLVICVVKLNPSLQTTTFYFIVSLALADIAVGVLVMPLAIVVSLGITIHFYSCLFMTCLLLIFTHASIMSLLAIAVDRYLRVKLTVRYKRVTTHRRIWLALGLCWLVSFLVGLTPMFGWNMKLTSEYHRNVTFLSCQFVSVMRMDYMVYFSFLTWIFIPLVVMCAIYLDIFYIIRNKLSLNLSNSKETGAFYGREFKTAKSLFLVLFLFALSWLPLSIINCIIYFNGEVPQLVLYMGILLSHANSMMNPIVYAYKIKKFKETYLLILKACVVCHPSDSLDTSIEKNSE

[4] = target: T4, Adenosine receptor A2b (Homo sapiens) (UniProt P29275); assay: Inverse agonist activity at human adenosine A2B receptor expressed in CHO cells assessed as cAMP accumulation at 10 uM measured after 150 mins in presence of [3H]cAMP by scintillation counting method relative to control; type: functional, cell-based; method in brief: as §1
T4 sequence (whole entry): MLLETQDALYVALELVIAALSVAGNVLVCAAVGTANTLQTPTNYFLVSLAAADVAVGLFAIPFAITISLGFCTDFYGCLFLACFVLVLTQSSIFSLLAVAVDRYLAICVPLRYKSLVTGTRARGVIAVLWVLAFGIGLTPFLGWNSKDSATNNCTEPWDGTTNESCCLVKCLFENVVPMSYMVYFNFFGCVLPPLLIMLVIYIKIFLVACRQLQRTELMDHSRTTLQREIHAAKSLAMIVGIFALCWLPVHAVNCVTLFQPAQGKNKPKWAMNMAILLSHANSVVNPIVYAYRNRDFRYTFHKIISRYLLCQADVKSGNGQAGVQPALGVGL

Adenosine receptor A1 = target: T5, Adenosine receptor A1 (Homo sapiens, UniProt P30542); assay: Displacement of [3H]DPCPX from human adenosine A1 receptor expressed in CHO cell membranes measured after 90 mins by scintillation counting method
T5 sequence (P30542 whole entry): T2 sequence (whole entry)

Adenosine receptor A3 = target: T6, Adenosine receptor A3 (Homo sapiens, UniProt P0DMS8); assay: Displacement of [125I]AB-MECA from human adenosine A3 receptor expressed in CHO cell membranes measured after 120 mins by scintillation counting method
T6 sequence (P0DMS8 whole entry): T3 sequence (whole entry)
Method in brief: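 Membranes from CHO cells transfected with the human receptor (A1 or A3) competed against [3H]DPCPX (A1) or [125I]AB-MECA (A3) over a range of test concentrations, per earlier-described method; percent inhibition taken at 10 μM.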

Adenosine receptor A2b = target: T7, Adenosine receptor A2b (Homo sapiens, UniProt P29275); assay: Antagonist activity at human adenosine A2B receptor expressed in CHO cells assessed as inhibition of NECA-stimulated cAMP accumulation measured after 150 mins in presence of [3H]cAMP by scintillation counting method
T7 sequence (P29275 whole entry): T4 sequence (whole entry)

Adenosine receptor A2a [5] = target: T1, Adenosine receptor A2a; assay: Inverse agonist activity at human adenosine A2A receptor expressed in CHO cells assessed as inhibition of cAMP accumulation measured after 150 mins in presence of [3H]cAMP by scintillation counting method; type: functional, cell-based
Adenosine receptor A2a [6] = target: T1, Adenosine receptor A2a; assay: Antagonist activity against human adenosine A2A receptor expressed in CHO cells assessed as inhibition of CGS21680-stimulated cAMP accumulation measured after 150 mins in presence of [3H]cAMP by scintillation counting method; type: functional, cell-based

| KiH (Adenosine receptor A2a [1]) [fM] | KiL (Adenosine receptor A2a [1]) [nM] | Activity [2] [%] | Activity [3] [%] | Activity [4] [%] | Ki (Adenosine receptor A1) [nM] | Ki (Adenosine receptor A2a [1]) [nM] | Ki (Adenosine receptor A3) [nM] | IC50 (Adenosine receptor A2b) [nM] | IC50 (Adenosine receptor A2a [5]) [nM] | IC50 (Adenosine receptor A2a [6]) [nM] | SMILES |
| --- | --- | --- | --- | --- | --- | --- | --- | --- | --- | --- | --- |
| 10.7 | 3.82 | 98 | 96 | 99 |  |  |  |  |  |  | Nc1nc(NCc2cccs2)nc2sc(-c3ccco3)nc12 |
| 10.6 | 18 | 100 | 94 | 99 |  |  |  |  |  |  | Nc1nc(NCCc2cccs2)nc2sc(-c3ccco3)nc12 |
|  |  |  |  |  | 71 | 34 | 15.3 | 91 |  |  | Cc1ccc(-c2nc3c(N)nc(NCc4cccs4)nc3s2)o1 |
|  |  | 98 | 105 | 99 |  |  |  |  |  |  | Nc1nc(NCc2ccsc2)nc2sc(-c3ccco3)nc12 |
|  |  |  |  |  | 37 | 22 | 430 | 2770 |  |  | COc1cccc(CNc2nc(N)c3nc(-c4cccs4)sc3n2)c1 |
|  |  | 97 | 99 | 96 | 73 | 10.1 | 38 | 547 | 13.2 | 17.6 | Nc1nc(NCc2cccs2)nc2sc(-c3cccs3)nc12 |
|  |  | 99 | 103 | 106 | 17.3 | 2.24 | 275 | 4570 | 3.36 | 4.41 | COc1ccccc1CNc1nc(N)c2nc(-c3cccs3)sc2n1 |
| 39 | 1.73 | 101 | 104 | 101 |  |  |  |  |  |  | Nc1nc(NCc2ccco2)nc2sc(-c3ccco3)nc12 |

Second part, the compound before the results:

| SMILES | KiH (Adenosine receptor A2a [1]) [fM] | KiL (Adenosine receptor A2a [1]) [nM] | Activity [2] [%] | Activity [3] [%] | Activity [4] [%] | Ki (Adenosine receptor A1) [nM] | Ki (Adenosine receptor A2a [1]) [nM] | Ki (Adenosine receptor A3) [nM] | IC50 (Adenosine receptor A2b) [nM] | IC50 (Adenosine receptor A2a [5]) [nM] | IC50 (Adenosine receptor A2a [6]) [nM] |
| --- | --- | --- | --- | --- | --- | --- | --- | --- | --- | --- | --- |
| Nc1nc(NCc2cccnc2)nc2sc(-c3ccco3)nc12 | 217 | 0.68 | 96 | 100 | 97 |  |  |  |  |  |  |
| COc1ccccc1CNc1nc(N)c2nc(-c3ccc(C)o3)sc2n1 |  |  |  |  |  | 29 | 20 | 141 | 389 |  |  |
| Nc1nc(NCCc2cccnc2)nc2sc(-c3ccco3)nc12 |  |  | 102 | 102 | 97 |  |  |  |  |  |  |
| Nc1nc(NCc2cnccn2)nc2sc(-c3ccco3)nc12 |  |  | 102 | 98 | 102 |  |  |  |  |  |  |
| Nc1nc(NCCc2ccco2)nc2sc(-c3ccco3)nc12 |  |  | 95 | 97 | 103 |  |  |  |  |  |  |
| Nc1nc(NCc2ccccn2)nc2sc(-c3ccco3)nc12 |  |  | 103 | 101 | 98 |  |  |  |  |  |  |
| Nc1nc(NCCc2ccc(O)cc2)nc2nc(-c3ccco3)nn12 |  |  | 101 | 105 |  |  |  |  |  |  |  |
| COc1cccc(CNc2nc(N)c3nc(-c4ccc(C)o4)sc3n2)c1 |  |  |  |  |  | 70 | 144 | 160 | 120 |  |  |
| Nc1nc(NCc2ccncc2)nc2sc(-c3ccco3)nc12 |  |  | 103 | 102 | 103 |  |  |  |  |  |  |
